From article PMC4775349 (Chemical communications (Cambridge, England), 2016)

Biological target: T1, His6-Te2FT (Thermosynechococcus vestitus, UniProt Q8DK72)
T1 sequence (Q8DK72 1-293): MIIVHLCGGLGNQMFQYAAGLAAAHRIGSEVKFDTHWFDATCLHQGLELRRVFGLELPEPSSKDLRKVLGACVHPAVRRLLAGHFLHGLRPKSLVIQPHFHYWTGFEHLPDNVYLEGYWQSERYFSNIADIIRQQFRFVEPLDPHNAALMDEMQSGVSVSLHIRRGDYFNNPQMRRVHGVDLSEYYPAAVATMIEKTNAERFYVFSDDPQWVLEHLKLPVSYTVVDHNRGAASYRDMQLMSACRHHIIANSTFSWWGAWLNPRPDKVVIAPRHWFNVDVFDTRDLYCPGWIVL
Test: HPLC-based fucosyltransferase kinetics
Format: biochemical
Details: α1–2-fucosyltransferase activity; acceptor; donor GDP-fucose
Procedure, shortened: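 Enzyme is N-His6-tagged Te2FT from the pET15b vector, expressed in E. coli at 16 °C for 20 h with shaking at 120 rpm. It was purified on a Ni2+ column and quantified by bicinchoninic acid assay. Apparent kinetic parameters (kcat, KM, kcat/KM) were determined for α1–2-fucosyltransferase activity. The acceptor was Galβ1–3GlcNAcβ2AA and the donor was GDP-fucose.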

Km: 790 ± 110 µM
Substance: Galβ1–3GlcNAcβ2AA
